Values after ≈ are worked out from the molar mass of the structure shown.
Experiments:
KB = assay: Cytotoxicity against human KB cells by SRB assay; format: functional, cell-based
Outline: (§1)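 Colorimetric cytotoxicity assay run on oral human epidermal carcinoma (KB), human breast cancer (BC), human small-cell lung cancer (NCI-H187) and African green monkey kidney fibroblast (Vero) cells. IC50 values are reported in µM.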

Vero = assay: Cytotoxicity against African green monkey Vero cells by SRB assay; format: cell-based; conditions: Chlorocebus sabaeus; outline: as §1
NCI-H187 = assay: Cytotoxicity against human NCI-H187 cells by SRB assay; format: functional, cell-based; outline: as §1
[1] = Cytotoxicity against human BC cells by SRB assay; format: functional, cell-based; outline: as §1
[2] = test system: Mycobacterium tuberculosis; assay: Antituberculosis activity against Mycobacterium tuberculosis H37Ra after 4 days by Alamar blue assay; format: functional; conditions: 96 h
Outline: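 Microplate resazurin (Alamar Blue) growth-inhibition assay against M. tuberculosis H37Ra; MIC taken as the lowest concentration giving ≥90% growth inhibition.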

Human alphaherpesvirus 1 = assay: Antiviral activity against Herpes simplex virus type 1; format: functional, organism-based
Outline: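 HSV-1 antiviral activity read out by a colorimetric method, with IC50 values in µM.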

| SMILES | IC50 (KB) | IC50 (Vero) | IC50 (NCI-H187) | IC50 [1] | MIC [2] | IC50 (Human alphaherpesvirus 1) |
| --- | --- | --- | --- | --- | --- | --- |
| C[C@H]1CC[C@H]2[C@@H](C=C[C@@H]3[C@@H](O)O[C@@H](CO)C(=O)[C@@]32C)C1 | > 71 µM | > 178 µM | > 71 µM | > 71 µM | > 178 µM |  |
| Cc1ccc(O)c2c1C[C@@H](C)OC2=O | > 104 µM | > 260 µM | > 104 µM | > 104 µM | > 260 µM |  |
| Nc1nc2c(ncn2COCCO)c(=O)[nH]1 [ACYCLOVIR] |  |  |  |  |  | 13 µM |
| COc1cccc2c1C(=O)c1c(O)c3c(c(O)c1C2=O)C[C@@](O)(C(=O)CO)C[C@@H]3O[C@H]1C[C@H](N)[C@H](O)[C@H](C)O1 [DOXORUBICIN] | 0.24 µM |  | 0.08 µM |  |  |  |
| Cc1c2ccncc2c(C)c2c1[nH]c1ccccc12 [ELLIPTECINE] |  | 1.75 µM |  |  |  |  |
| NNC(=O)c1ccncc1 [ISONIAZID] |  |  |  |  | 0.36 µM (≈ 0.0494 µg/mL) |  |
| C[C@H]1CC[C@H]2[C@@H](C=C[C@]3(O)COC(=O)[C@]23C)C1 [OBLONGOLIDE C] | > 85 µM | > 212 µM | > 85 µM | > 85 µM | > 212 µM |  |
| C[C@H]1CC[C@H]2[C@H](C1)[C@@H]1O[C@@H]1[C@@H]1COC(=O)[C@]21C [OBLONGOLIDE Q] | > 85 µM | > 212 µM | > 85 µM | > 85 µM | > 212 µM |  |
| C[C@H]1CC[C@H]2[C@@H](C=C[C@@H]3CO[C@](C)(O)C(=O)[C@@]32C)C1 [OBLONGOLIDE T] | > 76 µM | > 189 µM | > 76 µM | > 76 µM | > 189 µM |  |
| C[C@H]1CC[C@H]2[C@@H](C=C[C@@H]3COC(=O)[C@@](O)(CO)[C@@]32C)C1 [OBLONGOLIDE W1] | > 71 µM | > 178 µM | > 71 µM | > 71 µM | 178 µM (≈ 49.9 µg/mL) |  |
| C[C@H]1CC[C@H]2[C@@H](C=C[C@@H]3COC(=O)[C@](O)(CO)[C@@]32C)C1 [OBLONGOLIDE W2] | > 71 µM | > 178 µM | > 71 µM | > 71 µM | > 178 µM |  |
| C[C@H]1CC[C@H]2[C@@H](C=C[C@@H]3CO[C@@](O)(CO)C(=O)[C@@]32C)C1 [OBLONGOLIDE X] | > 71 µM | 96 µM | > 71 µM | > 71 µM | > 178 µM |  |
| CO[C@]1(C(C)=O)OC[C@H]2C=C[C@H]3C[C@@H](C)CC[C@@H]3[C@]21C [OBLONGOLIDE Y] | > 72 µM | > 180 µM | > 72 µM | 48 µM | > 180 µM |  |
| CC(=O)[C@@]1(OCCc2ccccc2)OC[C@H]2C=C[C@H]3C[C@@H](C)CC[C@@H]3[C@]21C [OBLONGOLIDE Z] | 37 µM | 60 µM | 32 µM | 26 µM | > 136 µM |  |
| C[C@H]1CC[C@H]2[C@@H](C=C[C@@H]3COC(=O)[C@@]32C)C1 [OBLONGOLIDE] | > 91 µM | > 227 µM | > 91 µM | > 91 µM | 227 µM (≈ 50 µg/mL) |  |
